# According to PubChem BioAssay AID1046 (PCMD, 2008):
# Hit rate of the full screen: of about 220,000 compounds, about 560 (0.25%) were called active. The sample as a whole holds a higher share of actives than the screen did. Unmarked numbers belong to inactive results.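 Rule for the calls: active = inhibition at or above 40%; inactive = inhibition below 40%.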
# Molecular target: Prothrombin (Homo sapiens) (UniProt P00734)
# Experiment: human alpha-thrombin inhibitors, primary screen, counter-screen for coagulation protease inhibitor project, biochemical, 1536-well, fluorogenic AMC substrate (AID 1046);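 note: 0% = enzyme with no compound and 100% = wells without enzyme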
# Settings: Boc-VPR-AMC fluorogenic substrate cleavage, at 5 µM, hits give high values
# Outline: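 Material: Human alpha-thrombin protein | Buffer or medium: pH 7.5 Tris-saline with Tween 20 | Reagent: Boc-VPR-AMC substrate, 15 µM final | Schedule: Reaction at ambient temperature | Detection: AMC fluorescence at 355 nm excitation and 460 nm emission | Evaluation: Percent inhibition scaled between no-compound controls and no-enzyme blanks | Controls: no-compound enzyme wells and no-enzyme blanks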
row,SMILES,inhibition
1,Cc1[nH]c2ccccc2c1-c1ccc(Cl)nn1,1.85%
2,CCOC(=O)CSC1=N/C(=C/c2ccc(-n3cncn3)cc2)C(=O)N1C(C)=O,86.8% (active)
3,COc1c(C)cc(C(=O)C2CCCN(S(=O)(=O)c3c(C)noc3C)C2)cc1C (configuration not stated),41.9% (active)
4,CC1COc2ccccc2N1S(=O)(=O)c1ccccc1 (configuration not stated),4.45%
5,O=C1N(c2ccccc2)C(=Nc2ccccc2)SC12CC2,-5.96%
6,COC(=O)c1nc(NC(=O)c2ccc(C(C)(C)C)cc2)n[nH]1,58.9% (active)
7,Cc1ccc(N(C(=O)Cc2cccs2)C(C(=O)NCC2CCCO2)c2ccncc2)cc1 (configuration not stated),0.6%
8,COCCOC(=O)c1c(C)oc2cc(Br)c(OCC(N)=O)cc12,-6.6%
9,CCS(=O)(=O)N1Cc2ccccc2CC1C(=O)Nc1nc2ccc(F)cc2s1 (configuration not stated),-4.77%
10,C=C(C)COc1ccc(-c2nc(N)ncc2-c2ccccc2OC)c(O)c1,-2.7%
11,Cc1nc(SCc2ccc(F)cc2)c([N+](=O)[O-])[nH]1,-2.86%
12,O=C(Nc1ccccc1F)c1ccc(Cn2cc(Br)cn2)cc1,0.95%
13,CCOC(=O)N/N=C1\CC(C)S(=O)(=O)c2ccc(Cl)cc21 (configuration not stated),28.2%
14,COc1ccc(N2CCN(C(=O)CNC(=O)c3ccc(C(C)(C)C)cc3)CC2)cc1,12.8%
15,O=C(Nc1ccccc1)Nc1nnc(COc2ccccc2F)s1,-0.32%
16,O=C(Cc1ccccc1)N1N=C(c2ccncc2)CC1(O)C(F)(F)F (configuration not stated),2.25%
17,Cc1ccc(S(=O)(=O)N(C)C)cc1NC(=O)/C=C/c1cccs1,-6.43%
18,CCOC(=O)C1(CCOC)CCN(Cc2ccc(C(=O)OC)cc2)CC1,-3.33%
19,Cc1cc(CO)nn1-c1ccc([N+](=O)[O-])cc1,-4.29%
20,Cc1cc(=O)[nH]c(S)c1C#N,-5%
21,CC(=O)NCCC(=O)Nc1nc(C)c(Cc2ccc3c(c2)OCO3)s1,-4.26%
22,O=C(CSc1ccc([N+](=O)[O-])cn1)Nc1ccc(N2CCOCC2)c(Cl)c1,-6.75%
23,CCc1ccc(CNC(=O)CCc2nc(-c3cccs3)no2)cc1,6.55%
24,COc1ccc(C/C(C)=N/NC(=O)c2cc(C)oc2C)cc1,0.98%
25,CCc1nnc(NC(=O)CCC(=O)NCc2ccccc2OC)s1,2.56%

row,SMILES,inhibition
1,O=C(c1cccc([N+](=O)[O-])c1)N1CCN(C(=O)c2ccco2)CC1,-2.02%
2,O=C(CSc1nc2c(cnn2-c2ccc(F)cc2)c(=O)[nH]1)N1CCCCCC1,40.9% (active)
3,CCOc1nc(NCCN2CCOCC2)nc(Nc2ccc(C)cc2)n1,63.7% (active)
4,CCN(CC)C(=O)CC1(c2ccccc2OC)CCOC(C(C)C)C1 (configuration not stated),-1.89%
5,CCOC(=O)CSc1ccccn1,-0.12%
6,CC(=O)NNC(=O)c1csc(Cc2c(Cl)sc3ccc(Cl)cc23)n1,-1.7%
7,CC(=O)OCCOCn1cnn2c(=O)c(Br)c(C)nc12,0.26%
8,CCC(=O)NCc1cc(-c2nn(C)c(=O)c3ccccc23)ccc1OC,2.19%
9,O=C(CC1C(=O)NCCN1Cc1ccc(-c2ccccc2)cc1)NCC1CCOCC1 (configuration not stated),-6.7%
10,CCCN(CCC)S(=O)(=O)c1ccc(C(=O)NNC(=O)c2cc(OC)c(OC)c(OC)c2)cc1,2.82%
11,CC(C)N1C(=O)N(c2ccccc2)C(C)(O)CC1(C)C (configuration not stated),-4.92%
12,CSCC[C@H](NC(=O)NC1CCCC1)C(=O)O,-3.12%
13,S=c1[nH]nc(-c2ccncc2)n1/N=C/c1ccccc1Cl,-3.11%
14,CC(C)S(=O)(=O)c1csc(NC(=O)Nc2ccc(Cl)cc2)c1Cl,3.02%
15,O=c1[nH]n(-c2ccc([N+](=O)[O-])cc2)c(=O)c2ccccc12,-6.59%
16,Cc1ccccc1CC1(CO)CCCN(C(=O)c2cc(-c3ccccc3)no2)C1 (configuration not stated),-8.1%
17,CSc1nc(-c2ccco2)nn1C(=O)c1ccccc1Cl,0.04%
18,Cc1nc2cc(NC(=O)Nc3cccc(F)c3)ccc2n1C,13.7%
19,COC(=O)c1ccc(-c2noc(CN(Cc3ccccn3)CC3CCCO3)n2)cc1 (configuration not stated),21.1%
20,Cc1ccc(SC(C)C(=O)NCc2ccc(F)cc2)cc1 (configuration not stated),-10%
21,Cc1noc(C)c1S(=O)(=O)N1CCCC(C(=O)Nc2nccs2)C1 (configuration not stated),-1.5%
22,COc1ccccc1C(=O)n1nc(-c2ccccc2)nc1N,19.2%
23,C/C(=N\NC(=O)CSc1nc2ccccc2c(=O)n1-c1ccccc1C)c1cccs1,0.36%
24,ClC1(Cl)CC1CSc1ncn[nH]1 (configuration not stated),102% (active)
25,S=C(Nc1ccc(Br)cc1Cl)N1CCC2(CC1)OCCO2,-1.42%

row,SMILES,inhibition
1,COc1ccc(-c2nn(C)c(=O)c3ccccc23)cc1CNC(=O)C1CCCCC1,70.8% (active)
2,Cc1ccc(S(=O)(=O)/N=C(/NC(=S)Nc2c(C)n(C)n(-c3ccccc3)c2=O)c2ccccc2)cc1,3.47%
3,Cc1ccc(S(=O)(=O)/N=C(\CN2CCOCC2)N2CCOCC2)cc1,-16.3%
4,Cn1cc(CN2CCCCC2c2ccccn2)c(-c2ccc3c(c2)OCCO3)n1 (configuration not stated),-14.8%
5,COC(=O)c1cc2c(N)c(C(=O)c3ccc(Cl)cc3)sc2nc1C(OC)OC,3.67%
6,COCCNC(=O)Cn1cc(C(=O)c2cccs2)c2ccccc21,0.65%
7,CCCC(=O)n1nc(-c2ccccc2)nc1N,27.1%
8,Cc1c(-c2ccccc2)n[nH]c1C(=O)N=Nc1c(O)[nH]c2ccccc12,-11.5%
9,CSc1nc(-c2ccco2)nn1C(=O)CCc1ccccc1,99.4% (active)
10,Cc1ccc(NC(=O)C2CCCN(S(=O)(=O)c3c(C)noc3C)C2)c(C)c1 (configuration not stated),-4.66%
11,Cc1cc(C)cc(C(=O)NC2C(=O)N3C(C(=O)O)=C(CSc4nnc(C)s4)CSC23)c1 (configuration not stated),-12%
12,O=C(CSc1nnnn1-c1ccc(O)cc1)c1ccc(F)cc1,-1.4%
13,Cc1nnc(SCC(=O)N2CCc3ccccc3C2)s1,7.65%
14,O=C(NCC1CCCO1)c1cc(-c2ccccc2)nc2ccccc12 (configuration not stated),3.52%
15,CC1CN(CCOc2ccccc2[N+](=O)[O-])CC(C)O1 (configuration not stated),1.06%
16,Cc1nc(SCC(=O)N2CC(=O)Nc3ccccc32)c2c(C)c(C)sc2n1,-0.55%
17,CN(c1ccc(OCC(=O)OCC(=O)Nc2cccc([N+](=O)[O-])c2)cc1)S(=O)(=O)c1ccc(F)cc1,2.69%
18,COC(=O)c1onc(-c2c(OC)cc(OC)cc2OC)c1C(=O)OC,1.99%
19,CC/C=C/C(=O)N1CC2(CC(c3cccc(NC(=O)CC)c3)=NO2)C[C@H]1C(N)=O (some centres not stated),-2.66%
20,Cc1ccc(C)n1NC(=O)c1ccc([N+](=O)[O-])cc1,-0.02%
21,CCOc1cc(NC(=S)NCCCN(C)C)c(OCC)cc1NC(=O)C1CC1,-9.76%
22,CN(c1ccc(OCC(=O)NC2=NCCS2)cc1)S(=O)(=O)c1ccc(F)cc1,-4.51%
23,CN(C)c1cc(-c2ccc(F)cc2)oc(=O)c1Cl,-0.75%
24,Cc1ccc(C)c(NC(=O)C2Cc3ccccc3CN2C(=O)OCc2ccccc2)c1 (configuration not stated),104% (active)
25,CN1CCN(CCC(=O)N/N=C/C=C2\N(C)c3ccccc3C2(C)C)CC1,-4.81%

row,SMILES,inhibition
1,Cc1cccc(NC(=S)Nc2ccc(Cl)c(Cl)c2)c1,0.05%
2,C/C(=C/C(=O)N1CCN(C)CC1)C(=O)O,103% (active)
3,Cc1ccc(OCCOCCOc2ccc(Br)cc2/C=N\NC(=O)c2ccncc2)cc1,-13.6%
4,COc1cccc(NC(=O)C2CCCN2C(=O)OCc2ccccc2)c1 (configuration not stated),-12.3%
5,O=C(CCCOc1ccc(Cl)cc1Cl)NNC(=O)C1CCC1,-6.08%
6,COc1ccc(CC(=O)n2nc(-c3cccnc3)nc2N)cc1,89.7% (active)
7,O=C(NC(=S)Nc1cc(C(F)(F)F)ccc1N1CCOCC1)c1ccc(-c2cccc(Cl)c2)o1,-10.3%
8,Cn1sc(NC(=O)c2ccccc2)nc1=O,3.97%
9,COc1ccc(-n2c(O)c(C=NCC(c3ccco3)N3CCCC3)c3ccccc3c2=O)cc1OC (configuration not stated),1.85%
10,COC(=O)c1cccc(NC(=O)CN2CCC(NC(=O)c3cc(OC)c(OC)c(OC)c3)CC2)c1,-1.04%
11,CCn1c(-c2cccnc2Cl)nc2cc(C)c(C)cc21,0.78%
12,Cc1ccc(C)c(NC(=O)C2CCCN2C(=O)OC(C)(C)C)c1 (configuration not stated),1.35%
13,CCc1ccccc1NC(=O)CN(C)S(=O)(=O)c1ccc2c(c1)c(=O)n(C)c(=O)n2C,-7.84%
14,O=C(Cn1cc(C(=O)c2cccs2)c2ccccc21)NCc1cccs1,-2.66%
15,O=C(O)C(F)(F)C(NCc1ccccc1)c1ccccc1 (configuration not stated),5.86%
16,CCc1nnc(NC(=O)CCC(=O)O)s1,8.11%
17,O=C(Nn1cnnc1)c1ccc([N+](=O)[O-])cc1,-7.16%
18,O=C(c1[nH]ncc1-c1ccc(Cl)cc1)C1CO1 (configuration not stated),-4.22%
19,O=C(CSc1cccc[n+]1[O-])c1ccc(Cl)cc1,-1.76%
20,CCN(CC)CCC(c1ccc2c(c1)OCO2)c1c(OC)cc(OC)c2c(-c3ccccc3)cc(=O)oc12 (configuration not stated),-12.8%
21,Cc1nc(Cl)c2oc3ccccc3c2n1,104% (active)
22,CCOC(=O)C1(C)NC(c2ccco2)C2C(=O)N(c3ccccc3)C(=O)C21 (configuration not stated),-2.99%
